For assay [1], the system named is HeLa. Put plainly: Growth inhibition of human HeLa cells after 48 hrs by MTT assay in presence of 10% FBS supplemented DMEM medium. The format is functional. An outline of the steps: (§1)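 Cells seeded at 5 × 10³/well and allowed 24 h to attach, then exposed to compound (DMSO stock) or vehicle for 48 h in 10% FBS DMEM at 37 °C, 5% CO₂. MTT (2 mg/mL in PBS) added for a further 2 h; formazan dissolved in DMSO and read at 570 nm. Inhibition = (1 − At/Ac) × 100. GI₅₀ interpolated from dose-response curves; mean ± SEM of 4–6 experiments; top concentration 40 μM.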

Assay [2] in a line: Growth inhibition of human BT-483 cells after 48 hrs by MTT assay in presence of 10% FBS supplemented DMEM medium. The format is functional. The settings on record: BT-483, 48 h. An outline of the steps: as §1
Assay [3] deals with T1, MAP kinase p38 (Homo sapiens) (UniProt O15264+Q15759+Q16539+P53778). Description: Activation of p38 phosphorylation in human HeLa cells at 3 uM in presence of 10 uM CuCl2 by Western blot. The format is cell-based. To be noted: TDE = time-dependent effect. An outline of the steps:
(§2)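 HeLa cells grown in DMEM with 10% FBS, 2 mM glutamine and penicillin/streptomycin at 37 °C, 5% CO₂. Treated cells were lysed and the extracts run on Western blot. Membranes were blocked overnight at 4 °C in TBST/5% non-fat milk. Probed with phospho- and total ERK1/2, p38 and JNK antibodies, then anti-mouse or anti-rabbit IgG (1:10,000, 1 h, RT), with ECL detection.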

In assay [4] the test system is HeLa. Description: Activation of ERK phosphorylation in human HeLa cells at 3 uM in presence of 10 uM CuCl2 and tempol after 2 hrs by Western blot. The format is cell-based. Put shortly:
as §2

The nature of assay [5]: Activation of JNK phosphorylation in human HeLa cells at 3 uM in presence of 10 uM CuCl2 and tempol after 2 hrs by Western blot. It counts as cell-based. An outline of the steps:
as §2

The target in assay [6] is T1, MAP kinase p38 (Homo sapiens). Put plainly: Activation of p38 phosphorylation in human HeLa cells at 3 uM in presence of 10 uM CuCl2 and tempol after 2 hrs by Western blot. The format is cell-based. An outline of the steps: as §2
Assay [7] deals with HeLa. Put plainly: Activation of ERK phosphorylation in human HeLa cells at 3 uM after 2 hrs by Western blot. It counts as cell-based. An outline of the steps:
as §2

Assay [8] can be described thus: Activation of JNK phosphorylation in human HeLa cells at 3 uM after 2 hrs by Western blot. The format is cell-based. Put shortly: as §2
The target in assay [9] is T1, MAP kinase p38 (Homo sapiens). Put plainly: Activation of p38 phosphorylation in human HeLa cells at 3 uM after 2 hrs by Western blot. It counts as cell-based. Put shortly: as §2
Assay [10] has as its system HeLa. Put plainly: Activation of ERK phosphorylation in human HeLa cells at 3 uM in presence of 10 uM CuCl2 by Western blot. The settings on record: TDE = time-dependent effect. It counts as cell-based. Put shortly: as §2
Assay [11] can be described thus: Activation of JNK phosphorylation in human HeLa cells at 3 uM in presence of 10 uM CuCl2 by Western blot. The settings on record: TDE = time-dependent effect. It counts as cell-based. Put shortly: as §2
The nature of assay [12]: Growth inhibition of human SKHep cells after 48 hrs by MTT assay in presence of 10% FBS supplemented DMEM medium. The format is functional. Put shortly:
as §1

Assay [13] is described as follows: Growth inhibition of human CE81T cells after 48 hrs by MTT assay in presence of 10% FBS supplemented DMEM medium. The format is functional. Put shortly: as §1
Assay [14] relates to HeLa. Put plainly: Growth inhibition of human HeLa cells after 48 hrs by MTT assay in presence of 1 uM CuCl2. The format is functional. An outline of the steps: as §1
The subject of assay [15] is HeLa. Put plainly: Growth inhibition of human HeLa cells after 48 hrs by MTT assay in presence of 10 uM CuCl2. The format is functional. An outline of the steps:
as §1

Assay [16] has as its system HeLa. Put plainly: Growth inhibition of human HeLa cells after 48 hrs by MTT assay in presence of 50 uM CuCl2. The format is functional. Put shortly:
as §1

The test system of assay [17] is HeLa. Description: Growth inhibition of human HeLa cells after 48 hrs by MTT assay in presence of 50 uM ZnCl2. It counts as functional. Put shortly: as §1
Assay [18] deals with HeLa. Description: Growth inhibition of human HeLa cells after 48 hrs by MTT assay in presence of 100 uM ZnCl2. The format is functional. Put shortly: as §1
Assay [19] relates to HeLa. Description: Induction of apoptosis in human HeLa cells assessed as accumulation at subG1 phase after 24 hrs by flow cytometry. It counts as functional, cell-based. Put shortly: (§3)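 HeLa cells exposed 24 h to test agent; controls were 0.5% DMSO and untreated cells. Optional additions were CuCl₂ 10 μM, tempol 1 mM or z-VAD. Cells were fixed in 80% ethanol and held at −20 °C. They were then stained 30 min at room temperature in the dark with PI 0.08 mg/mL, 0.1% Triton X-100 and RNase A 0.2 mg/mL in PBS. Subdiploid (sub-G1) fraction was quantified by flow cytometry as % of all events.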

Assay [20] relates to HeLa. Description: Induction of apoptosis in human HeLa cells assessed as PARP cleavage at 3 uM after 24 hrs by Western blot. It counts as functional, cell-based.
In assay [21] the test system is HeLa. Put plainly: Induction of apoptosis in human HeLa cells assessed as PARP cleavage at 10 uM after 24 hrs by Western blot. It counts as functional, cell-based.
For assay [22], the system named is HeLa. Put plainly: Induction of apoptosis in human HeLa cells assessed as procaspase-3 activation at 3 uM after 24 hrs by Western blot. The format is functional, cell-based.
Assay [23] has as its system HeLa. Description: Induction of apoptosis in human HeLa cells assessed as procaspase-3 activation at 10 uM after 24 hrs by Western blot. The format is functional, cell-based.
Assay [24] has as its system HeLa. Description: Induction of apoptosis in human HeLa cells assessed as procaspase-9 activation at 3 uM after 24 hrs by Western blot. The format is functional, cell-based.
The test system of assay [25] is HeLa. Put plainly: Induction of apoptosis in human HeLa cells assessed as procaspase-9 activation at 10 uM after 24 hrs by Western blot. The format is functional, cell-based.
For assay [26], the system named is HeLa. Put plainly: Induction of apoptosis in human HeLa cells assessed as accumulation at subG1 phase at 3 uM after 24 hrs using propidium iodide staining by flow cytometry. It counts as functional. Put shortly:
as §3

The test system of assay [27] is HeLa. Description: Induction of apoptosis in human HeLa cells assessed as accumulation at subG1 phase at 3 uM in presence of 10 uM CuCl2 after 24 hrs using propidium iodide staining by flow cytometry. It counts as functional. An outline of the steps:
as §3

Assay [28] has as its system HeLa. Put plainly: Induction of apoptosis in human HeLa cells assessed as accumulation at subG1 phase at 3 uM in presence of 1 mM tempol after 24 hrs using propidium iodide staining by flow cytometry. The format is functional. Put shortly:
as §3

Assay [29] deals with HeLa. Description: Stimulation of reactive oxygen species in human HeLa cells at 3 uM in presence of 5 uM CuCl2 after 1 hr by dihydroethidium dye based fluorescence assay. It counts as functional, cell-based. An outline of the steps:
(§4)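 HeLa cells grown in DMEM with 10% FBS, 2 mM glutamine, penicillin/streptomycin at 37 °C, 5% CO2. Compound given with CuCl2, with or without tempol 1 mM; 0.5% DMSO control, untreated blank. Dihydroethidium 5 µmol/L loaded 30 min, PBS wash, epifluorescence microscopy; four separate cultures, two to six coverslips each.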

The test system of assay [30] is HeLa. Put plainly: Activation of ERK phosphorylation in human HeLa cells at 3 uM in presence of 10 uM CuCl2 after 2 hrs by Western blot. The format is cell-based. An outline of the steps: as §2
Assay [31] in a line: Activation of JNK phosphorylation in human HeLa cells at 3 uM in presence of 10 uM CuCl2 after 2 hrs by Western blot. The format is cell-based. An outline of the steps: as §2
Assay [32] deals with T1, MAP kinase p38 (Homo sapiens). Put plainly: Activation of p38 phosphorylation in human HeLa cells at 3 uM in presence of 10 uM CuCl2 after 2 hrs by Western blot. The format is cell-based. An outline of the steps: as §2
Assay [33] concerns BT-483. Put plainly: Growth inhibition of human BT-483 cells at 40 uM after 48 hrs by MTT assay in presence of 10% FBS supplemented DMEM medium. The format is functional, cell-based. Put shortly: as §1
For assay [34], the system named is SKHep. Description: Growth inhibition of human SKHep cells at 40 uM after 48 hrs by MTT assay in presence of 10% FBS supplemented DMEM medium. The format is functional, cell-based. An outline of the steps: as §1
In assay [35] the test system is CE81T. Put plainly: Growth inhibition of human CE81T cells at 40 uM after 48 hrs by MTT assay in presence of 10% FBS supplemented DMEM medium. It counts as functional, cell-based. An outline of the steps: as §1
Assay [36] has as its system HeLa. Description: Stimulation of reactive oxygen species in human HeLa cells at 10 uM in presence of 10 uM CuCl2 after 1 hr by dihydroethidium dye based fluorescence assay. The format is functional, cell-based. An outline of the steps: as §4

Activity calls are given as the source filed them. The calls are words filed in the database; no cut-off is given here.

As to `O=S(=O)(c1ccccc1)N1CCN(Cc2ccc3cccnc3c2O)CC1`, the GI50 in [1] was 6.8 µM; in [2], 10.7 µM; in assay [12] it was 14.6 µM; in assay [13] it was 5.6 µM; in assay [14] it was 2.5 µM; in [15] it was 0.31 µM. For the same molecule, the figures for the GI50 in assay [16], in assay [17] and in [18] were 0.27 µM, 7.5 µM and 7.3 µM, respectively. Besides, the Activity result in assay [3] was “tde”; in assay [10], “tde”; in assay [11], “tde”; in assay [19], “Dose-dependent effect”; in assay [26], 7.91%; in [27], 29.76%. In [28], the Activity is given as 5.79%. Also, the result in [4], in [5], in assay [6], in [7], in assay [8] and in assay [9] was inactive. For the same molecule, the outcome in assay [20], in assay [21], in assay [22], in [23], in [24] and in assay [25] was Active. Moreover, the result in [29], in [30], in assay [31] and in [32] was Active.
As for `O=S(=O)(c1ccccc1)N1CCN(Cc2ccc3ccccc3c2O)CC1`, the GI50 in assay [1] is 38.6 µM; in assay [14] it was 40.1 µM; in assay [15], 28.4 µM; in [16], 22.6 µM; in [17], 29.7 µM; in assay [18] it was 20.1 µM. Moreover, the GI50 result in assay [33], in assay [34] and in assay [35] was “inactive” throughout.
On to `Oc1c(CN2CCCCC2)ccc2ccccc12`, for which the GI50 was determined as 25.5 µM in assay [1]; 30.7 µM in assay [14]; 22.8 µM in [15]; 48.8 µM in [16]; 34 µM in assay [17]; 44.5 µM in [18]. The GI50 entry in assay [33], in assay [34] and in assay [35] was “inactive” in each case.
`Oc1c(CN2CCCCC2)ccc2cccnc12`: the GI50 in [1] turned out to be 14.5 µM; in assay [2], 26.9 µM; in assay [12] it was 16.6 µM; in [13], 16.7 µM; in assay [14], 3 µM; in [15] it was 0.58 µM. Besides, the GI50 in assay [16] amounted to 0.35 µM; in assay [17] it was 8.5 µM; in assay [18], 12.9 µM. In addition, the outcome in assay [29] was Active.
In the case of `CCN(CC)CCCC(C)Nc1ccnc2cc(Cl)ccc12` (stereo not given) [CHLOROQUINE], the GI50 was 18.6 µM in assay [1]; 10.2 µM in assay [2]; 9.5 µM in [12]; 23.4 µM in [13]; 6.1 µM in [14]; 5.3 µM in [15]. The GI50 came to 4.4 µM in assay [16], 5.6 µM in [17] and 2.1 µM in assay [18]. For the same molecule, the outcome in assay [36] was Active.

The values are drawn from ChEMBL document CHEMBL1152609, “Synthesis and pharmacological exploitation of clioquinol-derived copper-binding apoptosis inducers triggering reactive oxygen species generation and MAPK pathway activation” (2009).
